Measurements as given in PubChem BioAssay AID588487 (The Scripps Research Institute Molecular Screening Center, 2011).
Activity calls are given as the source filed them.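 How the source made its calls: active means inhibition of at least 50% against any of four protein arginine deiminase enzymes; inactive means the rest.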

Tests used:
Test in all cases: PAD1-4 inhibition by competitive ABPP, late-stage follow-up, orthogonal assay for PAD4 inhibitor project, biochemical, fluorescence, gel-based ABPP, HTS hits (AID 588487)
[1] = target: Protein-arginine deiminase type-2 (Homo sapiens) (UniProt Q9Y2J8); conditions: recombinant PAD1-4, gel-based ABPP, RFA probe fluorescence; PAD2; at 10 µM; hits give high values
Chain of Protein-arginine deiminase type-2 (Homo sapiens) (Q9Y2J8 whole entry, looked up): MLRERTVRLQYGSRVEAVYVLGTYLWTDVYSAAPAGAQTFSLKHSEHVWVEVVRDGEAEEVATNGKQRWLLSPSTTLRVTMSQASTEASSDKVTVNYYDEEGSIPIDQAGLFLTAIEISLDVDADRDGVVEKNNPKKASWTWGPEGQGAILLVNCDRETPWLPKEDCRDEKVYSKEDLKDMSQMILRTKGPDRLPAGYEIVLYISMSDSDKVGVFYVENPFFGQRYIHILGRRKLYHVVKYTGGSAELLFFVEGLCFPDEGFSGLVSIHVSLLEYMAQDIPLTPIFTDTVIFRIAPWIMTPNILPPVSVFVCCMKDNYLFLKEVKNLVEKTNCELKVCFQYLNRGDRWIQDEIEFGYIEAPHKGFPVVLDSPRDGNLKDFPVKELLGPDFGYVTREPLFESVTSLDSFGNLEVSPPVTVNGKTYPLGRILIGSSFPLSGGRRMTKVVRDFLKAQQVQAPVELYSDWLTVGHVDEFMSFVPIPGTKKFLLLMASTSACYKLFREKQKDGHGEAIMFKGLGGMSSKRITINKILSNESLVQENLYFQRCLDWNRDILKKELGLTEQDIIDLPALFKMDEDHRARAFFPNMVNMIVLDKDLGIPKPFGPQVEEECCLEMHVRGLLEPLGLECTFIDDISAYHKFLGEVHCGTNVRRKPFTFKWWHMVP
Procedure, shortened: (§1)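 System: Recombinant PAD1, PAD2, PAD3 or PAD4 | Input: PAD enzyme 10 µM | Probe or stimulus: RFA fluorescent probe at 1 µM | Compound: One 10 µM dose per compound | Schedule: 15 min compound pre-incubation plus 30 min probe step, 37 °C | Detection: in-gel fluorescence scan of probe-labeled PAD band after SDS-PAGE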

[2] = target: Protein-arginine deiminase type-4 (Homo sapiens) (UniProt Q9UM07); conditions: recombinant PAD1-4, gel-based ABPP, RFA probe fluorescence; PAD4; at 10 µM; hits give high values
Chain of Protein-arginine deiminase type-4 (Homo sapiens) (Q9UM07 whole entry, looked up): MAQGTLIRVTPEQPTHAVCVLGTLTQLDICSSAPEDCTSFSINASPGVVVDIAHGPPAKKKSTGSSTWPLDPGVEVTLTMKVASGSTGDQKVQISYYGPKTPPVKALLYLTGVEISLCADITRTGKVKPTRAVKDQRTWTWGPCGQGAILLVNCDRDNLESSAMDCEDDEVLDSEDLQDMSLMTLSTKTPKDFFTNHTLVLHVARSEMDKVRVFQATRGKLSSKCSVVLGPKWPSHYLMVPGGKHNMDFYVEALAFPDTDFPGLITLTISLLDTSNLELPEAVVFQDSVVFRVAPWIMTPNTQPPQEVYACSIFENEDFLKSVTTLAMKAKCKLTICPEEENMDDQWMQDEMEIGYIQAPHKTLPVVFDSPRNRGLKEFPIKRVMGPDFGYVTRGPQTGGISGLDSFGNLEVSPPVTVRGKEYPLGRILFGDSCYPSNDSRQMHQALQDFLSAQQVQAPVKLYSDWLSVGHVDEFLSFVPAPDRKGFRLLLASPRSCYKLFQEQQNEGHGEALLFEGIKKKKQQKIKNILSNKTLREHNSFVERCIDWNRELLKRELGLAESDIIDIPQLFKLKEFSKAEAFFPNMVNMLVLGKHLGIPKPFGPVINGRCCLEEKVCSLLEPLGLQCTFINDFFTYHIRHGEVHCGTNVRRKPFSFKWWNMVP
Procedure, shortened: as §1

[3] = target: Protein-arginine deiminase type-3 (Homo sapiens) (UniProt Q9ULW8); conditions: recombinant PAD1-4, gel-based ABPP, RFA probe fluorescence; PAD3; at 10 µM; hits give high values
Chain of Protein-arginine deiminase type-3 (Homo sapiens) (Q9ULW8 whole entry, looked up): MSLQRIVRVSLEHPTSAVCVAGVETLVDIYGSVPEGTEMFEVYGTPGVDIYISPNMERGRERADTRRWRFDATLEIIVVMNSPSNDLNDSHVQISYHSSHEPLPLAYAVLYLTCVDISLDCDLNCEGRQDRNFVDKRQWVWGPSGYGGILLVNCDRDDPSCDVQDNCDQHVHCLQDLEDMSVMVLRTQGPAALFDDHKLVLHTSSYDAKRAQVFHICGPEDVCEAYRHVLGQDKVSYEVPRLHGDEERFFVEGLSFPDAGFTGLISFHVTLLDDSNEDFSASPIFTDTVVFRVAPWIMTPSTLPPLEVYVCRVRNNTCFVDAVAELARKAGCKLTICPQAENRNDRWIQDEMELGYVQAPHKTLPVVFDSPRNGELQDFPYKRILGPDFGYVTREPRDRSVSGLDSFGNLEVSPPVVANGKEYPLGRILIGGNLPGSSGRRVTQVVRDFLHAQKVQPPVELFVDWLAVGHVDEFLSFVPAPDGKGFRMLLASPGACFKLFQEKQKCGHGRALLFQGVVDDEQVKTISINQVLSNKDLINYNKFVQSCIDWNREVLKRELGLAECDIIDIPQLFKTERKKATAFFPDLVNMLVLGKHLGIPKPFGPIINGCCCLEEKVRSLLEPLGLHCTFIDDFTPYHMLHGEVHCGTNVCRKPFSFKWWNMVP
Procedure, shortened: as §1

[4] = target: Protein-arginine deiminase type-1 (Homo sapiens) (UniProt Q9ULC6); conditions: recombinant PAD1-4, gel-based ABPP, RFA probe fluorescence; PAD1; at 10 µM; hits give high values
Chain of Protein-arginine deiminase type-1 (Homo sapiens) (Q9ULC6 whole entry, looked up): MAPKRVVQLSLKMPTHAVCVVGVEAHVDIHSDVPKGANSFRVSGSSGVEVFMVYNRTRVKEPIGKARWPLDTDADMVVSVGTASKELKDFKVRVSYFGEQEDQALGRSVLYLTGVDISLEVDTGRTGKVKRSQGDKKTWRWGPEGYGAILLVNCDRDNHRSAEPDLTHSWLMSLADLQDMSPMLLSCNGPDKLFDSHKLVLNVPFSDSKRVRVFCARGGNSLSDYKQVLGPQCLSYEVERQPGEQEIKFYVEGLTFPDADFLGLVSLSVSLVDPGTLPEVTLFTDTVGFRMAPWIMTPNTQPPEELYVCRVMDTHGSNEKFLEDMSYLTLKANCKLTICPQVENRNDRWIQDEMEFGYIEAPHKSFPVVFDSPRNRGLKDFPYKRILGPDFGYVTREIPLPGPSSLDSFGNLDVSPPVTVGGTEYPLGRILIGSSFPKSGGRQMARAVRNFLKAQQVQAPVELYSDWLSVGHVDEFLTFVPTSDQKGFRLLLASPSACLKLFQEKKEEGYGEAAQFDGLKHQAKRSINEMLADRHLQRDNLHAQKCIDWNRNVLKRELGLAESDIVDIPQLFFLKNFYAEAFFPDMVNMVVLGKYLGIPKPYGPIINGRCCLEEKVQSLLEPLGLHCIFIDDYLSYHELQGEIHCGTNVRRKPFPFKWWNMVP
Procedure, shortened: as §1

SMILES: COc1ccc(-c2noc3c2-c2nc(-c4ccc(Br)cc4)sc2CC3)cc1
- inhibition [1]: 32% (inactive)
- inhibition [2]: 47% (inactive)
- inhibition [3]: -23% (inactive)
- inhibition [4]: 33% (inactive)

SMILES: COc1cccc(C2=CC(c3ccc(OC)c(OC)c3)NC(=S)N2)c1 (stereo not given)
- inhibition [1]: 14% (inactive)
- inhibition [2]: -9% (inactive)
- inhibition [3]: -3% (inactive)
- inhibition [4]: -9% (inactive)

SMILES: COc1cc(NC2c3ccccc3C(=O)N2Cc2ccccc2Cl)cc(OC)c1 (stereo not given)
- inhibition [1]: 17% (inactive)
- inhibition [2]: 18% (inactive)
- inhibition [3]: -3% (inactive)
- inhibition [4]: 38% (inactive)

SMILES: CCOC(=O)N1CCC(c2cc(=O)n(-c3ccccc3)[nH]2)CC1
- inhibition [1]: 14% (inactive)
- inhibition [2]: 30% (inactive)
- inhibition [3]: 32% (inactive)
- inhibition [4]: 43% (inactive)

SMILES: COc1ccc(/C=C2/C(=O)N(c3ccccc3)N=C2C)cc1
- inhibition [1]: 47% (inactive)
- inhibition [2]: 35% (inactive)
- inhibition [3]: 35% (inactive)
- inhibition [4]: 20% (inactive)

SMILES: CCN(CC)S(=O)(=O)c1ccc(N=NC2=C(O)CCCC2=O)cc1
- inhibition [1]: 63%
- inhibition [2]: 93%
- inhibition [3]: 6% (inactive)
- inhibition [4]: -20% (inactive)

SMILES: COc1ccc(-c2cc(=O)n(CCC#N)[nH]2)cc1
- inhibition [1]: 17% (inactive)
- inhibition [2]: 32% (inactive)
- inhibition [3]: 35% (inactive)
- inhibition [4]: 17% (inactive)

SMILES: Cn1c(SCC(=O)Nc2ccc(Br)cn2)nnc1C1CC1
- inhibition [1]: 19% (inactive)
- inhibition [2]: 15% (inactive)
- inhibition [3]: -19% (inactive)
- inhibition [4]: 17% (inactive)

SMILES: Cc1nn(-c2ccccc2)c(C)c1NC(=O)COc1ccc(Cl)cc1Cl
- inhibition [1]: 29% (inactive)
- inhibition [2]: 12% (inactive)
- inhibition [3]: 57%
- inhibition [4]: 2% (inactive)

SMILES: CC(=O)N(Cc1cc(=O)[nH]c2ccccc12)c1cccc(C)c1
- inhibition [1]: 19% (inactive)
- inhibition [2]: -7% (inactive)
- inhibition [3]: 39% (inactive)
- inhibition [4]: 58%

SMILES: Cc1nonc1OC(C)CNc1ccc([N+](=O)[O-])cc1 (stereo not given)
- inhibition [1]: 38% (inactive)
- inhibition [2]: 22% (inactive)
- inhibition [3]: 38% (inactive)
- inhibition [4]: 46% (inactive)

SMILES: N#CCCN(C(=O)Cn1nc(C(=O)O)c2ccccc2c1=O)c1ccccc1
- inhibition [1]: 21% (inactive)
- inhibition [2]: -23% (inactive)
- inhibition [3]: 29% (inactive)
- inhibition [4]: 53%

SMILES: CN(C)CCN(Cc1ccccc1)c1ccccn1
- inhibition [1]: 46% (inactive)
- inhibition [2]: 65%
- inhibition [3]: -7% (inactive)
- inhibition [4]: 13% (inactive)

SMILES: CCOc1ccccc1C(=O)NCC(=O)NCCCc1ccccc1
- inhibition [1]: 26% (inactive)
- inhibition [2]: 31% (inactive)
- inhibition [3]: 11% (inactive)
- inhibition [4]: -8% (inactive)

SMILES: O=c1cc(-c2cccc([N+](=O)[O-])c2)[nH][nH]1
- inhibition [1]: 18% (inactive)
- inhibition [2]: 29% (inactive)
- inhibition [3]: 5% (inactive)
- inhibition [4]: 24% (inactive)

SMILES: CC(=O)C1=C(c2ccccc2)N(C(C)=O)n2c(C)nnc2S1
- inhibition [1]: 25% (inactive)
- inhibition [2]: 9% (inactive)
- inhibition [3]: 32% (inactive)
- inhibition [4]: 42% (inactive)

SMILES: COc1ccc(C2=CC(c3ccc(OC)c(OC)c3)NC(=S)N2)cc1 (stereo not given)
- inhibition [1]: -9% (inactive)
- inhibition [2]: -50% (inactive)
- inhibition [3]: 36% (inactive)
- inhibition [4]: 37% (inactive)

SMILES: O=C1CC(c2cccnc2)=NN1c1ccccc1
- inhibition [1]: 34% (inactive)
- inhibition [2]: 4% (inactive)
- inhibition [3]: 34% (inactive)
- inhibition [4]: 37% (inactive)

SMILES: O=C(O)c1ccc(S(=O)(=O)c2ccc3c(c2)C(=O)N(c2ccc(O)cc2)C3=O)cc1
- inhibition [1]: 32% (inactive)
- inhibition [2]: -3% (inactive)
- inhibition [3]: 34% (inactive)
- inhibition [4]: 18% (inactive)

SMILES: Cc1cc(-c2nnc(SCC(=O)Nc3ccc(F)c(F)c3)n2N)n[nH]1
- inhibition [1]: 62%
- inhibition [2]: 51%
- inhibition [3]: -20% (inactive)
- inhibition [4]: 43% (inactive)

SMILES: O=C(COc1ccccc1F)N1CCN(S(=O)(=O)/C=C/c2ccccc2)CC1
- inhibition [1]: 25% (inactive)
- inhibition [2]: 42% (inactive)
- inhibition [3]: 3% (inactive)
- inhibition [4]: -10% (inactive)

SMILES: Cc1oc2c(C)c(O)ccc2c(=O)c1-c1ccc2ccccc2n1
- inhibition [1]: 50%
- inhibition [2]: 1% (inactive)
- inhibition [3]: 42% (inactive)
- inhibition [4]: -33% (inactive)

SMILES: Cc1cc(C)c(C)c(S(=O)(=O)N2CCC(C(=O)N3CCCC3)CC2)c1C
- inhibition [1]: -43% (inactive)
- inhibition [2]: 39% (inactive)
- inhibition [3]: 22% (inactive)
- inhibition [4]: -32% (inactive)

SMILES: Cc1cc(N(C)NC(=S)Nc2ccccc2)nc(C)n1
- inhibition [1]: 58%
- inhibition [2]: 5% (inactive)
- inhibition [3]: 38% (inactive)
- inhibition [4]: 32% (inactive)

SMILES: CN(C)C(CNC(=O)c1cc2ccccc2o1)c1ccco1 (stereo not given)
- inhibition [1]: 46% (inactive)
- inhibition [2]: 24% (inactive)
- inhibition [3]: 35% (inactive)
- inhibition [4]: 11% (inactive)

SMILES: O=C(O)CCC(=O)Nc1ccc(SSc2ccc(NC(=O)CCC(=O)O)cc2)cc1
- inhibition [1]: 40% (inactive)
- inhibition [2]: 45% (inactive)
- inhibition [3]: 34% (inactive)
- inhibition [4]: 35% (inactive)

SMILES: CCOc1nc(Nc2ccc(OC)cc2OC)nc(OCC)n1
- inhibition [1]: 62%
- inhibition [2]: 20% (inactive)
- inhibition [3]: 46% (inactive)
- inhibition [4]: 37% (inactive)

SMILES: COc1cccc(/C=C2/CN(C)CC3=C2OC(N)=C(C#N)C3c2cccc(OC)c2)c1 (stereo not given)
- inhibition [1]: 92%
- inhibition [2]: -5% (inactive)
- inhibition [3]: 48% (inactive)
- inhibition [4]: -47% (inactive)

SMILES: O=C(NCC1CCCO1)c1cc2c([nH]c3ccccc32)c(-c2ccc(F)cc2)n1 (stereo not given)
- inhibition [1]: 13% (inactive)
- inhibition [2]: 78%
- inhibition [3]: -27% (inactive)
- inhibition [4]: 36% (inactive)

SMILES: COc1ccc(OC)c(C2C(C#N)=C(N)Oc3c2c(C)nn3-c2ccc(C)cc2)c1 (stereo not given)
- inhibition [1]: 18% (inactive)
- inhibition [2]: 31% (inactive)
- inhibition [3]: -37% (inactive)
- inhibition [4]: 22% (inactive)

SMILES: O=c1cc(-c2ccc(Cl)c(Cl)c2)[nH][nH]1
- inhibition [1]: 51%
- inhibition [2]: 42% (inactive)
- inhibition [3]: 41% (inactive)
- inhibition [4]: 27% (inactive)

SMILES: CCN(CC)c1cccc(OC2=NS(=O)(=O)c3ccccc32)c1
- inhibition [1]: 50%
- inhibition [2]: 17% (inactive)
- inhibition [3]: 32% (inactive)
- inhibition [4]: 60%

SMILES: Cc1cc2ncn(-c3ncccc3[N+](=O)[O-])c2cc1C
- inhibition [1]: 25% (inactive)
- inhibition [2]: 29% (inactive)
- inhibition [3]: -25% (inactive)
- inhibition [4]: 46% (inactive)

SMILES: COc1ccc(C2C(C#N)=C(N)N(N(C)C)C3=C2C(=O)CCC3)cc1 (stereo not given)
- inhibition [1]: 21% (inactive)
- inhibition [2]: 55%
- inhibition [3]: 49% (inactive)
- inhibition [4]: 13% (inactive)

SMILES: COC(=O)c1cc(C)nc(Sc2ccccc2N)n1
- inhibition [1]: 8% (inactive)
- inhibition [2]: -61% (inactive)
- inhibition [3]: 60%
- inhibition [4]: 23% (inactive)
